Blank lines part the entries; values can stand above or below the compound they belong to. The source made the active and inactive calls. No cut-off for these calls is given here.
How the values were obtained:
A549 [1] = experiment: […] in human A549 cells assessed as induction of LC3-II accumulation at 10 to 20 umol/L measured after 24 hrs in presence of bafilomycin A1 by Western blot analysis; format: functional, cell-based; details: dose 10-20 µmol/L
Outline: (§1)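 A549 and HepG2 cells drug-treated with or without bafilomycin A1. Lysates made in Tris pH 7.5/NP-40 buffer with protease and phosphatase inhibitors, 25–50 μg run on 7–12% SDS-PAGE, probed for LC3B, ECL detection.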

MDA-MB-231 [2] = experiment: Cytotoxicity against human MDA-MB-231 cells assessed as cell viability at 5 umol/L after 72 hrs by MTT analysis relative to control; format: functional; details: MDA-MB-231, 72 h, dose 5 µmol/L, read-out: Activity
Outline: (§2)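 Cells in DMEM with 10% FBS at 37°C, 5% CO2, plated in 96-well plates and drug-treated for 72 h. MTT 0.5 mg/ml added for 4 h, formazan dissolved in DMSO, absorbance read at 550 nm. Means and SDs; Student's t-test.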

MDA-MB-231 [3] = experiment: Cytotoxicity against human MDA-MB-231 cells assessed as reduction in cell viability at >5 umol/L after 72 hrs by MTT analysis; format: functional, cell-based; details: dose > 5.0 µmol/L; outline: as §2
HepG2 [4] = experiment: Cytotoxicity against human HepG2 cells assessed as effect on cell viability after 72 hrs by MTT analysis; format: functional, cell-based; outline: as §2
MDA-MB-231 [5] = experiment: Induction of autophagy in human MDA-MB-231 cells assessed as change in total LAMP2 expression at 20 umol/L measured after 24 hrs in presence of bafilomycin A1 by Western blot analysis; format: toxicity, cell-based; details: mda-mb-231, 24 h, 20 µM, dose 20 µmol/L
[6] = target: Histone-lysine N-methyltransferase EZH2 (Homo sapiens) (UniProt Q15910); experiment: Inhibition of EZH2 in human HepG2 cells assessed as reduction in H3K27-me3 level at 20 umol/L incubated for 72 hrs by Western blot analysis; format: cell-based; details: dose 20.0 µmol/L
Chain of Histone-lysine N-methyltransferase EZH2 (Homo sapiens) (Q15910 whole entry, looked up): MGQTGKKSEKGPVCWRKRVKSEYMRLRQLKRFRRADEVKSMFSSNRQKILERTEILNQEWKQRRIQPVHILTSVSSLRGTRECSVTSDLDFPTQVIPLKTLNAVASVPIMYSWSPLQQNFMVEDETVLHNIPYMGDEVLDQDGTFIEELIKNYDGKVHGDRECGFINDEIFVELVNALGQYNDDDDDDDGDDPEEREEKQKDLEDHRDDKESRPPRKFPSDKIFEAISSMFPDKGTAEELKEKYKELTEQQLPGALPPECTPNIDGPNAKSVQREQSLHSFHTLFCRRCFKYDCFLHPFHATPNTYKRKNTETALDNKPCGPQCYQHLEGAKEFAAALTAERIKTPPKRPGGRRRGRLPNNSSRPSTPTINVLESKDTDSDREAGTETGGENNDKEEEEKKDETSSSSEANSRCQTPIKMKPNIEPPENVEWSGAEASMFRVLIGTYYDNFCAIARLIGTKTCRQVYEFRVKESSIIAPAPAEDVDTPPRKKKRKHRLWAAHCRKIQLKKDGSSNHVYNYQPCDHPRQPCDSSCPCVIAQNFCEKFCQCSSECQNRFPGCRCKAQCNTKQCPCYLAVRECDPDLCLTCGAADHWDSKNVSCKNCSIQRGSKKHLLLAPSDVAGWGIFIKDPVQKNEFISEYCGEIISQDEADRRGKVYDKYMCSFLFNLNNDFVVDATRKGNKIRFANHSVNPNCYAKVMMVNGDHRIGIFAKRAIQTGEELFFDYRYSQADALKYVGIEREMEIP

[7] = target: Histone-lysine N-methyltransferase EZH2 (Homo sapiens) (UniProt Q15910); experiment: Inhibition of EZH2 in human A549 cells assessed as reduction in H3K27-me3 level at 20 umol/L incubated for 72 hrs by Western blot analysis; format: cell-based; details: dose 20.0 µmol/L
HepG2 [8] = experiment: Potentiation of sorafenib-induced anticancer activity in human HepG2 cells assessed as increase in cleaved PARP expression at 10 umol/L measured after 72 hrs by Western blot analysis; format: functional, cell-based; details: dose 10.0 µmol/L
Outline: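 HepG2 cells given 5 μmol/l sorafenib, with or without 10 μmol/l compound, for 72 h. Whole-cell lysates immunoblotted for PARP1, LC3B and β-actin.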

HepG2 [9] = experiment: […] in human HepG2 cells assessed as induction of LC3-II accumulation at 10 to 20 umol/L measured after 24 hrs by Western blot analysis; format: functional, cell-based; details: dose 10-20 µmol/L; outline: as §1
[10] = target: Histone-lysine N-methyltransferase EZH2 (Homo sapiens) (UniProt Q15910); experiment: Inhibition of EZH2 in human MDA-MB-231 cells assessed as reduction in H3K27-me3 level at 20 umol/L incubated for 72 hrs by Western blot analysis; format: cell-based; details: dose 20.0 µmol/L
HepG2 [11] = experiment: Potentiation of sorafenib-induced anticancer activity in human HepG2 cells at 10 umol/L measured after 72 hrs by MTT assay; format: functional, cell-based; details: dose 10.0 µmol/L
Outline: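 HepG2 cells given a range of sorafenib doses, with or without 10 μmol/l compound, for 72 h. Viability by MTT (0.5 mg/ml, 4 h, DMSO, A550). Student's t-test against untreated cells.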

HepG2 [12] = experiment: Cytotoxicity against human HepG2 cells assessed as effect on cell viability incubated for 72 hrs by MTT analysis; format: functional, cell-based; outline: as §2
HepG2 [13] = experiment: […] in human HepG2 cells assessed as induction of LC3-II accumulation at 10 to 20 umol/L measured after 24 hrs in presence of bafilomycin A1 by Western blot analysis; format: functional, cell-based; details: dose 10-20 µmol/L; outline: as §1
MDA-MB-231 [14] = experiment: Induction of apoptosis in human MDA-MB-231 cells assessed as induction of cleavage of caspase-3 at 10 to 20 umol/L incubated for 72 hrs by Western blot analysis; format: functional, cell-based; details: dose 10-20 µmol/L
MDA-MB-231 [15] = experiment: Induction of autophagy in human MDA-MB-231 cells assessed as reduction in expression of p62 at 20 umol/L incubated for 24 hrs by Western blot analysis; format: functional, cell-based; details: dose 20.0 µmol/L
A549 [16] = experiment: […] in human A549 cells assessed as induction of LC3-II accumulation at 10 to 20 umol/L measured after 24 hrs by Western blot analysis; format: functional, cell-based; details: dose 10-20 µmol/L; outline: as §1
MDA-MB-231 [17] = experiment: Induction of autophagy in human MDA-MB-231 cells assessed as change in total LAMP2 expression at 20 umol/L measured after 24 hrs by Western blot analysis; format: toxicity, cell-based; details: mda-mb-231, 24 h, 20 µM, dose 20 µmol/L
MDA-MB-231 [18] = experiment: Induction of apoptosis in human MDA-MB-231 cells assessed as induction of cleavage of PARP at 10 to 20 umol/L incubated for 72 hrs by Western blot analysis; format: functional, cell-based; details: dose 10-20 µmol/L
MDA-MB-231 [19] = experiment: Induction of autophagy in human MDA-MB-231 cells assessed as induction of LC3-II accumulation at 10 to 20 umol/L incubated for 24 hrs by Western blot analysis; format: functional, cell-based; details: dose 10-20 µmol/L
HepG2 [20] = experiment: Induction of autophagy in human HepG2 cells assessed as accumulation of LC3-II at 10 umol/L measured after 24 hrs by Western blot analysis; format: functional, cell-based; details: dose 10.0 µmol/L
Outline: (§3)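 HepG2 cells given 2.5–10 μmol/l sorafenib for 24 h; whole-cell lysates immunoblotted for EZH2, LC3B and GAPDH, with ECL detection.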

HepG2 [21] = experiment: Anticancer activity in human HepG2 cells assessed as inhibition of EZH2 expression measured after 24 hrs by Western blot analysis; format: functional, cell-based; details: dose 2.5-10 µmol/L; outline: as §3

- inhibition [6]: Active
- inhibition [7]: Active
- inhibition [10]: Active
Compound: Nc1nccc2c1ncn2[C@@H]1C=C(CO)[C@@H](O)[C@H]1O
- Activity (A549 [1]): inactive
- viability at 5 µM (MDA-MB-231 [2]): 67%
- Activity (MDA-MB-231 [3]): inactive
- Activity (HepG2 [4]): Active
- Activity (MDA-MB-231 [5]): Non-Toxic
- Activity (HepG2 [8]): inactive
- Activity (HepG2 [9]): inactive
- Activity (HepG2 [11]): inactive
- Activity (HepG2 [12]): Active
- Activity (HepG2 [13]): inactive
- Activity (MDA-MB-231 [14]): inactive
- Activity (MDA-MB-231 [15]): Active
- Activity (A549 [16]): inactive
- Activity (MDA-MB-231 [17]): Non-Toxic
- Activity (MDA-MB-231 [18]): Active
- Activity (MDA-MB-231 [19]): inactive

Compound: CNC(=O)c1cc(Oc2ccc(NC(=O)Nc3ccc(Cl)c(C(F)(F)F)c3)cc2)ccn1
- Activity (HepG2 [20]): Active
- inhibition (HepG2 [21]): Active

Source: ChEMBL document CHEMBL5712884, “S-Adenosyl-L-methionine-competitive inhibitors of the histone methyltransferase EZH2 induce autophagy and enhance drug sensitivity in cancer cells” (Anticancer Drugs, 2015)
